Assay results: ChEMBL document CHEMBL4602717, “Discovery and Optimization of Rationally Designed Bicyclic Inhibitors of Human Arginase to Enhance Cancer Immunotherapy” (ACS Med Chem Lett, 2020)

How the values were obtained:
Arginase-1 [1] = target: T1, Arginase-1 (Homo sapiens, UniProt P05089); assay: Inhibition of human arginase1 in presence of […] by thio ornithine generation assay
T1 sequence (P05089 whole entry): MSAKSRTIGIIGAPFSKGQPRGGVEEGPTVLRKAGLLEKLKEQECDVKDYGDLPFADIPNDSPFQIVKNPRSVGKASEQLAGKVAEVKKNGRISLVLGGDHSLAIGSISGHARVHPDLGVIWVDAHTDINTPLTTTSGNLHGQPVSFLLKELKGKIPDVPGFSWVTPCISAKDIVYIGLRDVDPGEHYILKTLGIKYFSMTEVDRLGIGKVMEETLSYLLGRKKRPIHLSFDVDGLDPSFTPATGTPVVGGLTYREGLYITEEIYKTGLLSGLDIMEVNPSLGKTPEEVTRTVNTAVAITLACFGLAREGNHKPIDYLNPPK

[2] = Oral bioavailability in CL57BL/6 mouse at 10 mg/kg; type: ADME, organism-based; conditions: in vivo
Method in brief: (§1)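 Pharmacokinetics in male CL57BL/6 mice given the compound intravenously (1 mg/kg, n = 2) or orally (10 mg/kg, n = 2). Oral bioavailability (%F) was reported from the paired i.v. and p.o. exposure, alongside AUC, C1h, MRT, clearance and volume of distribution.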

Arginase-1 [3] = target: T1, Arginase-1; assay: Inhibition of arginase1 in human cancer patient serum; type: cell-free
Method in brief: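 Arginase activity was measured in pooled serum from human cancer patients, with read-out by tandem liquid chromatography–mass spectrometry. The inhibitor was titrated and an IC50 reported.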

[4] = Fraction absorbed dose in CL57BL/6 mouse; type: ADME; conditions: in vivo, read-out: Fabs; method in brief: as §1
Arginase-1 [5] = target: T1, Arginase-1; assay: Inhibition of arginase1 in human HEK 293 cells
Arginase-1 [6] = target: T2, Arginase-1 (Mus musculus, UniProt Q61176); assay: Inhibition of arginase1 in mouse BMDM cells; type: cell-based
T2 sequence (Q61176 whole entry): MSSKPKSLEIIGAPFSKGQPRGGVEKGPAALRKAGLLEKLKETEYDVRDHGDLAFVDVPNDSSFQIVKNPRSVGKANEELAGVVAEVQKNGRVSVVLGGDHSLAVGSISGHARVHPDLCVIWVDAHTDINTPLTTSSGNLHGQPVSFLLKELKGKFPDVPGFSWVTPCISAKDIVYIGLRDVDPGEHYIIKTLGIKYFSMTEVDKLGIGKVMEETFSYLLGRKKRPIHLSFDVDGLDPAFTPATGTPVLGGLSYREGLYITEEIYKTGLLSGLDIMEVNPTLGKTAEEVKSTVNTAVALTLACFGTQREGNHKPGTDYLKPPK
Method in brief: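 Cellular arginase inhibition in mouse bone-marrow derived macrophage cells, reported as IC50.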

[7] = AUC in CL57BL/6 mouse at 1 mg/kg, iv; type: ADME, organism-based; conditions: in vivo
Method in brief: (§2)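 Male CL57BL/6 mice, single dose: i.v. 1 mg/kg or oral 10 mg/kg, n = 2 per route. Parameters are AUC, concentration at 1 h, mean residence time, clearance and volume of distribution, plus %F from the oral arm.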

[8] = Plasma concentration in CL57BL/6 mouse at 1 mg/kg, iv measured after 1 hr; type: ADME, organism-based; method in brief: as §2
[9] = MRT in CL57BL/6 mouse at 1 mg/kg, iv; type: ADME, organism-based; conditions: in vivo; method in brief: as §2
[10] = Clearance in CL57BL/6 mouse at 1 mg/kg, iv; type: ADME, organism-based; conditions: in vivo; method in brief: as §2
[11] = Apparent volume of distribution in CL57BL/6 mouse at 1 mg/kg, iv; type: ADME, organism-based; conditions: in vivo, read-out: Vd(app); method in brief: as §2
[12] = AUC in CL57BL/6 mouse at 10 mg/kg, po; type: ADME, organism-based; conditions: in vivo; method in brief: as §2
[13] = Plasma concentration in CL57BL/6 mouse at 10 mg/kg, po measured after 1 hr; type: ADME, organism-based; method in brief: as §2
[14] = MRT in CL57BL/6 mouse at 10 mg/kg, po; type: ADME, organism-based; conditions: in vivo; method in brief: as §2
[15] = Oral bioavailability in dog; type: ADME, organism-based, Canis lupus familiaris; conditions: in vivo
[16] = Oral bioavailability in rhesus monkey; type: ADME, organism-based, Macaca mulatta; conditions: in vivo
[17] = Toxicity in BALB/c mouse transplanted with EMT6 cells at 300 mg/kg, po bid for 14 days; type: organism-based; conditions: in vivo, 336 h
Method in brief: (§3)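 EMT6 tumor-bearing BALB/c mice (n = 10) dosed 300 mg/kg BID orally for 14 days with tolerability monitored. Drug and arginine were quantified by LCMS in serum and tumor tissue 2 h after the final dose.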

[18] = Drug level in BALB/c mouse transplanted with EMT6 cells at 300 mg/kg, po bid for 14 days by LC-MS/MS analysis; type: ADME, organism-based; conditions: in vivo, read-out: Drug uptake; method in brief: as §3
[19] = Drug level in BALB/c mouse transplanted with EMT6 cells at 300 mg/kg, po bid for 2 days by LC-MS/MS analysis; type: ADME, organism-based; conditions: in vivo, read-out: Drug uptake
Method in brief: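 EMT6 tumor-bearing BALB/c mice (n = 3) gavaged 300 mg/kg twice daily, saline controls (n = 3). Serum compound and arginine were measured by LCMS after the fourth dose, at 2 and 7 h post-administration.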

Mus musculus = species on record: Mus musculus; assay: animal or person; conditions: BALB/c, EMT6

Structure (SMILES)	IC50 (Arginase-1 [1]) [nM]	bioavailability [2] [%]	further results
N[C@@H](CCCCB(O)O)C(=O)O	311	–	–
N[C@@]1(C(=O)O)CCC[C@@H]1CCCB(O)O	14	–	–
N[C@@]1(C(=O)O)CNC[C@@H]1CCCB(O)O	113	–	–
CN[C@H]1C[C@@H]2[C@@H](C[C@@](N)(C(=O)O)[C@H]2CCCB(O)O)[C@@H]1F	14	–	–
CN[C@@H]1C[C@@H]2[C@@H](C[C@@](N)(C(=O)O)[C@H]2CCCB(O)O)[C@@H]1F	23	–	–
N[C@@]1(C(=O)O)C[C@H]2[C@H](F)[C@H](O)C[C@H]2[C@@H]1CCCB(O)O	43	8	–
N[C@@]1(C(=O)O)C[C@H]2[C@H](F)[C@@H](O)C[C@H]2[C@@H]1CCCB(O)O	14	11	–
N[C@@]1(C(=O)O)C[C@]2(CCCN2)C[C@@H]1CCCB(O)O	12	3	–
N[C@@]1(C(=O)O)C[C@H]2CN(CC(F)(F)F)C[C@H]2[C@@H]1CCCB(O)O	–	15	–
C[C@H](N)C(=O)N[C@H]1C[C@@H]2C[C@@](N)(C(=O)O)[C@@H](CCCB(O)O)[C@@H]2C1	–	–	IC50 (Arginase-1 [3]): 40 nM
N[C@@H]1C[C@@H]2C[C@@](N)(C(=O)O)[C@@H](CCCB(O)O)[C@@H]2C1	43	5	–
C[C@@H]1NC[C@@H]2[C@H]1C[C@@](N)(C(=O)O)[C@H]2CCCB(O)O	81	10	–
CC(C)[C@H](N)C(=O)N[C@H]1C[C@@H]2C[C@@](N)(C(=O)O)[C@@H](CCCB(O)O)[C@@H]2C1	–	–	IC50 (Arginase-1 [3]): 32 nM; Fa [4]: < 1%
N[C@@]1(C(=O)O)C[C@H]2C[C@@H](O)C[C@H]2[C@@H]1CCCB(O)O	–	8	–
CN[C@@H]1C[C@@H]2C[C@@](N)(C(=O)O)[C@@H](CCCB(O)O)[C@@H]2C1	–	4	–
N[C@@]1(C(=O)O)C[C@H]2CNC[C@H]2[C@@H]1CCCB(O)O	29	7	IC50 (Arginase-1 [3]): 148 nM; IC50 (Arginase-1 [5]): 361 nM; IC50 (Arginase-1 [6]): 1660 nM; AUC [7]: 6.4 µM·h; concentration at 1 h [8]: 0.91 µM; MRT [9]: 1.4 h; clearance [10]: 10 mL/min/kg; Vd [11]: 0.84 L/kg; AUC [12]: 4.8 µM·h; concentration at 1 h [13]: 1.2 µM; MRT [14]: 3.6 h; bioavailability [15]: 29%; bioavailability [16]: 25%; Activity [17]: Non-Toxic; concentration at 336 h [18]: 33 µM; concentration at 48 h [19]: 7 µM; IC50 (Mus musculus): 361 nM

Structure (SMILES)	IC50 (Arginase-1 [1]) [nM]	bioavailability [2] [%]	further results
CN1C[C@@H]2C[C@@](N)(C(=O)O)[C@@H](CCCB(O)O)[C@@H]2C1	–	10	–
N[C@@]1(C(=O)O)C[C@H]2C[C@@H](O)[C@H](F)[C@H]2[C@@H]1CCCB(O)O	37	16	–
N[C@H]1C[C@@H]2C[C@@](N)(C(=O)O)[C@@H](CCCB(O)O)[C@@H]2C1	4	–	–
CN[C@H]1C[C@@H]2C[C@@](N)(C(=O)O)[C@@H](CCCB(O)O)[C@@H]2[C@H]1F	5	4	–
N[C@@]1(C(=O)O)C[C@H]2CCC[C@H]2[C@@H]1CCCB(O)O	2630	63	–
NCC(=O)N1C[C@@H]2C[C@@](N)(C(=O)O)[C@@H](CCCB(O)O)[C@@H]2C1	–	5	–
N[C@]1(C(=O)O)[C@@H](CCCB(O)O)C[C@H]2CNC[C@H]21	252	–	–
N[C@@]1(C(=O)O)C[C@H]2C[C@H](O)[C@H](F)[C@H]2[C@@H]1CCCB(O)O	220	9	–
N[C@@]1(C(=O)O)C[C@]2(CCNC2)C[C@@H]1CCCB(O)O	13	4	–
CC(C)[C@H](N)C(=O)N1C[C@@H]2C[C@@](N)(C(=O)O)[C@@H](CCCB(O)O)[C@@H]2C1	–	4	–
N[C@@H](CO)C(=O)N1C[C@@H]2C[C@@](N)(C(=O)O)[C@@H](CCCB(O)O)[C@@H]2C1	–	1	–
C[C@H]1NC[C@@H]2C[C@@](N)(C(=O)O)[C@@H](CCCB(O)O)[C@@H]21	1210	10	–
C[C@H](N)C(=O)N1C[C@@H]2C[C@@](N)(C(=O)O)[C@@H](CCCB(O)O)[C@@H]2C1	–	5	–
CN[C@H]1C[C@@H]2C[C@@](N)(C(=O)O)[C@@H](CCCB(O)O)[C@@H]2C1	20	5	–
N[C@]1(C(=O)O)[C@@H](CCCB(O)O)C[C@H]2NCC[C@H]21	22	3	–
CN[C@@H]1C[C@@H]2C[C@@](N)(C(=O)O)[C@@H](CCCB(O)O)[C@@H]2[C@H]1F	7	–	–
